# Assay outcomes (PubChem)
# Hits are enriched below; roughly 1.9% of the tested compounds scored in any of these assays.
# NadD inh: inhibitors of S. aureus NadD, primary screen, biochemical, colorimetric, uHTS | purified NadD enzyme, colorimetric absorbance read-out | inhibition, % at 20 µM | 360,000 compounds, 0.78% hits | AID 602399, 2012; in the data active means inhibition above about 26%
# ABHD5 PLIN5 PPI: ABHD5-PLIN5 interaction inhibitors, primary screen, cell lysate, split luciferase complementation, luminescence; Perilipin-5 (Homo sapiens) + 1-acylglycerol-3-phosphate O-acyltransferase ABHD5 (Homo …; Split G. princeps luciferase complementation, 4 h; inhibition, % at 4 µM; 360,000 compounds, 0.78% hits; AID 602281, 2012;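 active means inhibition above the mean inhibition across every tested compound plus 3 SD, cut at about 22% in these data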
# Target sequence (Q00G26 whole entry, looked up): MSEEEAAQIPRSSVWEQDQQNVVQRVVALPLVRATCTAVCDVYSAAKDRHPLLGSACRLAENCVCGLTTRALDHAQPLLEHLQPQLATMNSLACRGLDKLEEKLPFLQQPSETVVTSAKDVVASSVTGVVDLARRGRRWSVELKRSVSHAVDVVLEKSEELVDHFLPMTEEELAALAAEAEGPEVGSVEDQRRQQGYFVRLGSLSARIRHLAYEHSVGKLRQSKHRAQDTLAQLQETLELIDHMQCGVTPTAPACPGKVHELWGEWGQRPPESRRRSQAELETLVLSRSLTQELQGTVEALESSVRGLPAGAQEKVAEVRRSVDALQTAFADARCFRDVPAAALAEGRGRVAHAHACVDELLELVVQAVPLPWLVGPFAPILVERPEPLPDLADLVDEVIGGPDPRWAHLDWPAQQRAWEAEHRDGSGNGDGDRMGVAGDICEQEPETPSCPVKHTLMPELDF
# Target sequence (Q8WTS1 whole entry, looked up): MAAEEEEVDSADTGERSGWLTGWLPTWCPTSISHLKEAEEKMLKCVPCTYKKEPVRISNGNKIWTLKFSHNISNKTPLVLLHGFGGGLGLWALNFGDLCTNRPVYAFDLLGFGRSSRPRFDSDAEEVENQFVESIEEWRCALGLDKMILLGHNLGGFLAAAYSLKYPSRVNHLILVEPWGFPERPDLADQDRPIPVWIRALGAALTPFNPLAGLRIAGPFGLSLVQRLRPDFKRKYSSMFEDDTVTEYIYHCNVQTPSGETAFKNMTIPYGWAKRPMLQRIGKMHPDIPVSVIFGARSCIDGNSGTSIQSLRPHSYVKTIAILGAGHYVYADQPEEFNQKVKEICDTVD
# Rin1-Abl PPI inh: inhibitors of Rin1-Abl protein binding, primary screen, biochemical, TR-FRET; 360,000 compounds, 0.4% hits; Tyrosine-protein kinase ABL1 (Homo sapiens) + Ras and Rab interactor 1 (Homo sapiens), …; inhibition, % at 7.35 µM; in the data active means inhibition above about 5%, passing the limit was not always enough
# Rpn11 inh: Rpn11 (PSMD14) deubiquitinase inhibitors, primary screen, biochemical, fluorescence polarization, uHTS; 360,000 compounds, 0.59% hits; 26S proteasome non-ATPase regulatory subunit 14 (Homo sapiens), O00487; inhibition, % at 20 µM; human 26S proteasome, Ub4-pepOG fluorescence polarization; 20S core pre-blocked with epoxomicin;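 active means inhibition at 20 µM, scaled to each plate's controls, above about 33%, limit read from the data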
# XiGFP reactiv: activators of inactive X chromosome reactivation, primary screen, imaging, XiGFP fibroblasts, GFP high-content imaging, set 2; XiGFP mouse fibroblasts, % GFP-positive cells imaging, 3 d; cells co-treated with 5-aza-dC sensitizer; scaled so ellipticine positive control = 100%; activation, % at 7.58 µM; 360,000 compounds, 0.055% hits;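 active means mean normalized replicate activation at least 10% and every replicate at or above 10%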
#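 Assay system – SV40-immortalized XiGFP fibroblast cells, line 68-5-11 · Buffer or medium – DMEM supplemented with 5-aza-dC as sensitizing agent · Dosing – one concentration, pinned · Benchmarks – positive control ellipticine, 6 µM final · Times – 3 days compound exposure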
# Rin1 Abl conf: Rin1-Abl binding inhibitor retest, confirmation, biochemical, TR-FRET; inhibition, % at 7.35 µM; 1,300 compounds, 49% hits; purified proteins; shares compounds with Rin1-Abl PPI inh; AID 602124, 2011
# GFP quencher: GFP fluorescence inhibitors and quenchers, artefact control for Rin1-Abl interaction inhibitor project, biochemical; shares compounds with Rin1-Abl PPI inh; inhibitors/quenchers counterscreen; inhibition, % at 6.75 µM; 1,300 compounds, 8.5% hits; AID 602125, 2011;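 further: ABL1-eGFP fusion protein alone without its partner RIN1-SBP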
# GFP quench DR: GFP fluorescence inhibitors and quenchers, dose response, artefact control for Rin1-Abl interaction inhibitor project, biochemical. GFP fluorescence interference/quenching counterscreen. IC50, µM. 230 tested, under 10 active. shares compounds with Rin1-Abl PPI inh; call rule not given here;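 further: ABL1-eGFP fusion protein alone without its RIN1 binding partner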
# Numbers stand for hits; n = inactive; x = no result given; ! = not active in a repeat. Unless noted, no stated cut-off is given here; in the data, active means inhibition above about 6.5%; inactive means the rest.
SMILES,NadD inh,ABHD5 PLIN5 PPI,Rin1-Abl PPI inh,Rpn11 inh,XiGFP reactiv,Rin1 Abl conf,GFP quencher,others
C=C(C)Cn1c(C(C)NC(=O)CCC)nc2ccccc21 (stereo not drawn),n,n,8.6,n,x,n,n,
CCOC(=O)c1cnc(-n2[nH]c(C)cc2=O)[nH]c1=O,n,n,14,n,n,8.6,7.8,
O=c1cc(-c2ccc(O)c(O)c2)oc2c(C3O[C@H](CO)[C@@H](O)[C@H](O)[C@H]3O)c(O)cc(O)c12 (stereo partly drawn),n,n,22,n,n,37,14,
Oc1ccc(/C=N/Nc2ccc(Cl)nn2)c(O)c1O,n,n,29,n,n,27,17,
CN1CCN(C(=O)CSc2nc(-c3ccncc3)ccc2C#N)CC1,n,n,10,n,x,17,n,GFP quench DR=n
Cc1noc(C)c1NC(=O)Nc1ccc2c(c1)C(=O)N([C@H](C)CO)C[C@H](C)[C@@H](CN(C)S(=O)(=O)c1ccccc1)O2,n,n,9.2,n,n,n,n,
Cc1ccccc1Oc1nc2ccccn2c(=O)c1/C=C(\C#N)C(=O)Nc1c(C)n(C)n(-c2ccccc2)c1=O,n,n,n,n,n,x,x,
O=C(NCc1ccc(F)cc1)C1CCN(S(=O)(=O)N2CCOCC2)CC1,n,n,8.4,n,n,n,n,
CCCCN1C(=O)/C(=C/C=C2\Oc3ccccc3N2CC)SC1=S,n,n,n,x,n,x,x,
CC(=O)Oc1ccc2c(=O)c(Oc3ccccc3)coc2c1OC(C)=O,n,n,5.5,n,n,n,n,
COc1cc(SC)ccc1C(=O)N1CCN(c2ccccc2F)CC1,n,n,n,n,n,x,x,
CCCC#Cc1ccc([C@@H]2[C@H]3CN(C(=O)c4cccc(F)c4)CC(=O)N3[C@H]2CO)cc1,x,x,x,x,n,x,x,
Cc1cccc(OCCn2c(-c3ccco3)nc3ccccc32)c1,n,n,n,n,x,x,x,
CCOc1ccc(C(=O)OC(C)C(=O)N2CCN(Cc3ccccc3)CC2)cc1 (stereo not drawn),n,n,n,n,n,x,x,
Cc1ccc(S(=O)(=O)N(C)C)cc1NC(=O)CN1C(=O)NC2(CCCCCC2)C1=O,n,n,n,n,n,x,x,
NC(=S)N/N=C/c1coc2c(ccc3ccccc32)c1=O,n,n,n,n,n,x,x,
COc1cc(CNCCc2ccccc2F)ccc1OCc1ccc(Cl)nc1,n,n,7.5,n,x,7.2,n,
CO[C@H]1CN(C)C(=O)c2ccc(NC(=O)c3ccc(F)cc3)cc2OC[C@H](C)N(C)C[C@@H]1C,x,x,x,x,n,x,x,
O=c1c(O)cccc2cc(O)c(O)c(O)c12,n,n,43,n,n,39,33,
COc1ccc(C=O)cc1OS(=O)(=O)c1ccc(NC(C)=O)cc1,n,n,8.5,n,n,n,n,
Cc1nn(CC(=O)Nc2ccc(C(=O)N3CCCCC3)cc2)c(=O)c2ccccc12,n,n,12,n,x,13,n,
O=C1c2ccccc2C(=O)N1Cc1ccco1,n,n,n,n,x,x,x,
Cc1ccc(C(CC(=O)c2ccc(Cl)cc2)C(=O)O)cc1 (stereo not drawn),n,n,n,n,n,x,x,
CC1=Nc2ccccc2NC(=O)C1Sc1nnc(C)s1 (stereo not drawn),n,n,6.4,n,x,n,n,
[O-]C(=C(C(=S)Nc1cccc2ccccc12)[n+]1cccc(CO)c1)c1ccc(Cl)s1,n,n,13,n,n,n,n,
SMILES,NadD inh,ABHD5 PLIN5 PPI,Rin1-Abl PPI inh,Rpn11 inh,XiGFP reactiv,Rin1 Abl conf,GFP quencher,others
Cc1ccccc1C(=O)O/N=C(\N)c1cccc([N+](=O)[O-])c1,n,n,n,n,x,x,x,
Cc1nn(CC(=O)Nc2ccc(C(=O)N3CCCC3)cc2)c(=O)c2ccccc12,n,n,9.9,n,x,7.4,n,
O=C(Nc1c(-c2ccc3c(c2)OCO3)[nH][nH]c1=O)c1ccccc1,n,n,24,n,n,9.0,n,
CCCCOc1ccc(C(=O)N=c2sccn2C)cc1OC,n,n,20,n,n,12,n,
C[C@@H]1C/C=C\C[C@@H](c2ccc3c(c2)OCO3)NC(=O)[C@@H](c2ccccc2)CC(=O)N1,x,x,x,x,n,x,x,
CC(Oc1cccc(Cl)c1)C(=O)Nc1nc(-c2ccccn2)cs1 (stereo not drawn),n,n,7.1,n,n,n,n,
CN1CCc2cccc3c2[C@H]1Cc1ccc(O)c(O)c1-3,n,n,16!,n,n,11,11,
O=C(OCCCOC(=O)c1ccc(O)cc1)c1ccc(O)cc1,n,n,19,n,n,17,n,
COc1ccc(CNC(=O)C2=C(C)C(=O)OC23CCC(C)CC3)cc1 (stereo not drawn),n,n,7.4,n,n,n,n,
CC1(c2ccccc2)NC(=O)N(CC(=O)Nc2ccc3c(c2)CCC3)C1=O (stereo not drawn),n,n,8.2,n,n,n,n,
CCCN(C)C[C@H]1OCCCC[C@@H](C)Oc2ccc(NC(=O)c3ccncc3)cc2C(=O)N([C@@H](C)CO)C[C@H]1C,x,x,x,x,n,x,x,
CCOC(=O)c1ccc(NC(=O)CN(C)S(=O)(=O)c2ccc(OC)cc2)cc1,n,n,8.0,n,x,n,n,
N#Cc1ccc(-c2csc(NC(=O)c3ccc(N4C(=O)CCC4=O)cc3)n2)cc1,n,n,n,n,n,x,x,
COc1ccc(/C=N/N2C(=O)CN(C(=O)c3ccccc3)C2c2ccc(OC)cc2)cc1 (stereo not drawn),n,n,5.8,n,n,n,n,
C[C@H](NC(=O)c1nc[nH]c1C(=O)N1CCN(c2ccccc2)CC1)C(=O)OCc1ccccc1,n,n,n,n,n,x,x,
O=S(=O)(c1ccc(Br)s1)N1CCN(c2ccc(F)cc2)CC1,n,n,n,n,n,x,x,
COc1ccc(CC(=O)Nc2ccc(-c3noc(-c4cc(OC)c(OC)c(OC)c4)n3)cc2)cc1,n,n,n,n,x,x,x,
O=C(Cn1cc(COc2ccc(C(=O)c3ccccc3)cc2)nn1)c1ccc(O)cc1,n,n,n,n,n,x,x,
